# Measurements from PubChem BioAssay.
# Calls of active or inactive are those of the source. Cut-off read from the data, not from the text of the source, unless noted: active = inhibition above about 30%; inactive = the rest.
# Key:
# [1] = Her2 expression decrease, cell viability multiplex – SKBR3 breast tumor cells, AlphaScreen, ATP viability, primary screen (AID 461;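 active = Her2 level under about 52% in both replicate screens, with viability over 70% of control, limit read from the data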;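 for Her2 level: lower value means less Her2 protein in the cells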;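 for viability: percent of carrier control wells set as 100% viability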); conditions: SKBR3 Her2 protein level, 18-24 h, measured here: SKBR3 viability, ATP luminescence, at 10 µM
# [2] = target: Receptor tyrosine-protein kinase erbB-2 (Homo sapiens) (UniProt P04626); assay: as above; conditions: 18-24 h, at 10 µM, stronger effect = lower value
# Sequence of Receptor tyrosine-protein kinase erbB-2 (Homo sapiens) (P04626 whole entry, looked up): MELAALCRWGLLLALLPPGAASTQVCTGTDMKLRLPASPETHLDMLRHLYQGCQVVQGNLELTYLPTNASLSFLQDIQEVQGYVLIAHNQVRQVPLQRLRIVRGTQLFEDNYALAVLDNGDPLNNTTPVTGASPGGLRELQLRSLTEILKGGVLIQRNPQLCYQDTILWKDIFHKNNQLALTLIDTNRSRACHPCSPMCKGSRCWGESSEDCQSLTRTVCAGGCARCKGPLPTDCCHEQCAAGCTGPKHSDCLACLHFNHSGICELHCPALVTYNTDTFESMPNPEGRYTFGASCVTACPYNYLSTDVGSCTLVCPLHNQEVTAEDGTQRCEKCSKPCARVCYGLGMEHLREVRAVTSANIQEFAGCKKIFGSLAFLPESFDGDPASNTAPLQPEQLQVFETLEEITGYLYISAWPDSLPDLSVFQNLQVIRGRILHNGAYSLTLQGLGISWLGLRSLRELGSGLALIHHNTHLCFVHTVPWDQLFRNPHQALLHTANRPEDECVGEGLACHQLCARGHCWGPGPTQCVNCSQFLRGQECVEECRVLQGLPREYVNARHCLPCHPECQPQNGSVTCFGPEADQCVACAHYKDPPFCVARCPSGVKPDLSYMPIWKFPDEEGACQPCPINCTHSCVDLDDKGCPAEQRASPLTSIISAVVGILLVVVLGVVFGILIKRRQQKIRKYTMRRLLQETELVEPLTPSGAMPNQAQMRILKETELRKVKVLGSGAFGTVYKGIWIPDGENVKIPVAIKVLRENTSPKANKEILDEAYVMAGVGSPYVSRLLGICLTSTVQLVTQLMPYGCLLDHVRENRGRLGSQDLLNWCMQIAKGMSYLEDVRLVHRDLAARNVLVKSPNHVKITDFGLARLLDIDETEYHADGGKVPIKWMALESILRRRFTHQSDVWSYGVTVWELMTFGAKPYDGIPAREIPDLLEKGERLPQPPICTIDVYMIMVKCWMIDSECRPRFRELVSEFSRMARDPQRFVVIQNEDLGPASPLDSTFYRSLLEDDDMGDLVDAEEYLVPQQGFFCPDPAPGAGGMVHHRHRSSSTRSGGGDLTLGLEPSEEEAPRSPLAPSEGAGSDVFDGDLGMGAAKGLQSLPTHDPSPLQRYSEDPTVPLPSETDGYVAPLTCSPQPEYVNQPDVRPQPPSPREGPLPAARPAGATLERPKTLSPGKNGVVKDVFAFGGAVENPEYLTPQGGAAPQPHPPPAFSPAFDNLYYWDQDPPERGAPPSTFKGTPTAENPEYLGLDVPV
# [3] = reduced viability of SK-BR-3 breast cancer cells – cell-based, 24 h, human, pilot screen (AID 572;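 active = viability at or below 10% of carrier control in both of two separate runs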;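 note: compound exposure lasted between 18 and 24 h rather than exactly 24 h; 100% = carrier-treated control wells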); conditions: SK-BR-3 viability, CellTiter-Glo luminescence, at 10 µM, stronger effect = lower value
# [4] = HUVEC growth inhibition – cell-based, human, primary screen (AID 575;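 active = viability at or below 30% in both replicate assays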;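 note: 100% = median of untreated cell wells with 0.1% DMSO on each plate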); conditions: HUVEC proliferation, CellTiter-Glo luminescence, 72 h; at 10 µM; stronger effect = lower value
# Summary of the method: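 Test system: primary human umbilical vein endothelial cells. Quantity: 1250 cells/well. Compound: single 10 µM dose, 0.1% DMSO, from 5x medium stock. Timing: 72 h treatment at 37 °C. Detection: ATP-based CellTiter-Glo luminescent read. Benchmarks: vehicle and MePR control wells. Format: 384-well plates coated with collagen.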
# [5] = H69AR cell proliferation blockers – human, duplicate replicates, primary screen (AID 580;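 active = viability at or under a set limit in both replicates, limit being median viability minus 3 SD, cut at about 48% in these data, passing the limit was not always enough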;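 note: 100% = mean luminescence of untreated wells and 0% = no signal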); conditions: H69AR lung tumor cells viability, ATP luminescence, 72 h; at 10 µM; stronger effect = lower value
# [6] = MRP1 drug-resistance reversers in H69AR cells – cell-based, doxorubicin co-treatment, pilot screen (AID 601;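 active = viability loss from added drug above about 55%, and viability with drug at most 40%, in both replicates, limit read from the data, passing the limit was not always enough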); conditions: CellTiter-Glo, 72 h, at 10 µM; for differential viability (reversal): stronger effect = higher value
# [7] = yeast transport mutant growth inhibition pilot in 384-well plates, post-Golgi transport modulator project (AID 636; in the data active = inhibition above about 31%); conditions: absorbance 615 nm, about 18 h, stronger effect = higher value
# [8] = growth suppression of yeast trafficking mutant, preliminary HTS, modulators of trafficking downstream of Golgi apparatus project, 1536-format plate, OD 615 nm (AID 637); conditions: yeast transport mutant growth, absorbance 615 nm, 18 h; stronger effect = higher value
# [9] = H69AR cells + 2 uM doxorubicin, measured here: viability with 2 uM doxorubicin, stronger effect = lower value
# [10] = H69AR cells, compound alone cytotoxicity
Compound,viability [1] [%],Her2 level [2],viability [3],viability [4],viability [5],differential viability (reversal) ([6]; H69AR cells + 2 uM doxorubicin),"viability [6, 9] [%]","viability [6, 10] [%]",inhibition [7],inhibition [8]
COCCn1c(SCC(=O)N(C(C)C)C(C)C)nnc1-c1cc2ccccc2cc1O,96,91.5% (inactive),96% (inactive),106% (inactive),88.3% (inactive),0.38% (inactive),88,88.3,-1.3% (inactive),-5.5% (inactive)
O=C(C1CC1)N1CCc2cc(S(=O)(=O)N(CCO)Cc3ccccc3)ccc21,94,102% (inactive),94% (inactive),77% (inactive),98.8% (inactive),-1.38% (inactive),100,98.8,-0.4% (inactive),-0.33% (inactive)
COC(=O)Cc1c(C)nc2nc(-c3ccco3)[nH]n2c1=O,110,93% (inactive),110% (inactive),93.6% (inactive),98.7% (inactive),8.05% (inactive),90.6,98.7,-2.76% (inactive),-3.65% (inactive)
Nc1nonc1-c1noc(CCCCCN2C(=O)c3ccccc3C2=O)n1,102,102% (inactive),102% (inactive),108% (inactive),105% (inactive),7.63% (inactive),97.6,105,-4.4% (inactive),-6.61% (inactive)
CC1=C(C(=O)NCc2ccccc2)C(c2ccccc2OCC(N)=O)NC(=O)N1 (stereo not given),93.5,77% (inactive),93.5% (inactive),89.1% (inactive),109% (inactive),15.9% (inactive),92.9,109,-4.13% (inactive),1.43% (inactive)
CCOc1ccc(C(=O)Nc2ccc(N3CCN(C)CC3)cc2)cc1Br,114,93% (inactive),114% (inactive),2.57% (active),81.8% (inactive),10.2% (inactive),71.7,81.8,-4.67% (inactive),12.1% (inactive)
O=c1c2c(nc3nc(CCc4ccccc4)[nH]n13)CCC2,112,92% (inactive),112% (inactive),86.6% (inactive),91% (inactive),14% (inactive),77,91,-6% (inactive),0.16% (inactive)
O=C(Cc1c(O)c2ccccc2[nH]c1=O)NCc1ccc(F)cc1,121,87.5% (inactive),121% (inactive),90.5% (inactive),91.3% (inactive),2.8% (inactive),88.5,91.3,-4.87% (inactive),10% (inactive)
Cc1cc(NC(=O)COC(=O)C2COc3ccccc3O2)no1 (stereo not given),110,95.5% (inactive),110% (inactive),104% (inactive),96.7% (inactive),11% (inactive),85.7,96.7,-4.61% (inactive),-5% (inactive)
CC(=O)c1cccc(NC(=O)N2CCCC2C(=O)NCc2ccc(C)cc2)c1 (stereo not given),104,93.5% (inactive),104% (inactive),92.5% (inactive),95.6% (inactive),8.41% (inactive),87.1,95.6,-8.92% (inactive),8.33% (inactive)
O=C(c1ccc(Br)o1)N(c1ccc(Br)cc1)C1C=CS(=O)(=O)C1 (stereo not given),89,156% (inactive),89% (inactive),80% (inactive),87% (inactive),5.32% (inactive),81.7,87,5% (inactive),21% (inactive)
CCC(NS(=O)(=O)c1ccc(C)cc1)C(=O)N1CCC2(O)CCCCC2C1 (stereo not given),94,105% (inactive),94% (inactive),90.7% (inactive),94.5% (inactive),5.91% (inactive),88.6,94.5,-3.2% (inactive),-1.8% (inactive)
CCNC(=O)CC(=O)Nc1ccccc1C(=O)O,104,99.5% (inactive),104% (inactive),125% (inactive),103% (inactive),5.93% (inactive),96.9,103,-5.95% (inactive),-2.67% (inactive)
Cc1ccc(C)c(/C(O)=C2\C(=O)C(=O)N(CCCN3CCOCC3)C2c2cccnc2)c1 (stereo not given),99,101% (inactive),99% (inactive),91.4% (inactive),90.2% (inactive),-5.11% (inactive),95.3,90.2,-3.59% (inactive),-2.33% (inactive)
O=c1cc(NCc2ccccc2)nc2n1CCCS2,103,98% (inactive),103% (inactive),104% (inactive),92.1% (inactive),0.29% (inactive),91.8,92.1,-3.68% (inactive),-5.71% (inactive)
CN(C)c1nc(SCCOC(=O)c2ccccc2)nc(N(C)C)n1,96,80.5% (inactive),96% (inactive),82.1% (inactive),101% (inactive),16.4% (inactive),85,101,-4.47% (inactive),-2.67% (inactive)
